This passage reports IC50 and Ratio IC50 results from ChEMBL document CHEMBL1148717, “Design, synthesis, and biological evaluation of Plasmodium falciparum lactate dehydrogenase inhibitors” (J Med Chem, 2007).

In experiment [1] the target is T1, Malate dehydrogenase, mitochondrial (Sus scrofa, UniProt P00346).
T1 sequence (P00346 whole entry): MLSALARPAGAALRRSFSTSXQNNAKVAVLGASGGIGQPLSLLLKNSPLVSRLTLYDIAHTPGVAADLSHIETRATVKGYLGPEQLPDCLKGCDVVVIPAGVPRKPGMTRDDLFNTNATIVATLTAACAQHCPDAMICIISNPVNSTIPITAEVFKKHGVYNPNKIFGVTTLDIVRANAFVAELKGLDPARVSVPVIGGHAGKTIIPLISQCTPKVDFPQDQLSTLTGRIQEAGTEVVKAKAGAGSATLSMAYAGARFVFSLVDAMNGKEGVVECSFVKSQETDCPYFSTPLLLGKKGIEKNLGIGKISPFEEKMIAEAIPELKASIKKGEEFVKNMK
Description: Inhibition of pig heart mitochondrial MDH. In a few lines:
(§1)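 Recombinant P. falciparum LDH and MDH, bovine heart LDH, and porcine heart mitochondrial and cytosolic MDH were each assayed in 50 mM potassium phosphate (pH 7.0) with 200 µM pyruvate. Reactions were started with 250 µM NADH, and the fall in A340 was followed for 5 min at 25 °C. Compounds were first screened at 50 and 100 µg/mL. Those giving over 50% inhibition at 50 µg/mL were retested for IC50.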

For the next experiment, the target named is Lactate dehydrogenase (Plasmodium falciparum, UniProt Q0PJ46). The experiment in a line: Inhibition of Plasmodium falciparum LDH. In outline: as §1
Experiment [2] in a line: Inhibition of bovine heart LDH. Further details: species or system Bos taurus; call rule not given here.
The target in another experiment is T2, Malate dehydrogenase (Plasmodium falciparum, UniProt Q6VVP7).
T2 sequence (Q6VVP7 whole entry): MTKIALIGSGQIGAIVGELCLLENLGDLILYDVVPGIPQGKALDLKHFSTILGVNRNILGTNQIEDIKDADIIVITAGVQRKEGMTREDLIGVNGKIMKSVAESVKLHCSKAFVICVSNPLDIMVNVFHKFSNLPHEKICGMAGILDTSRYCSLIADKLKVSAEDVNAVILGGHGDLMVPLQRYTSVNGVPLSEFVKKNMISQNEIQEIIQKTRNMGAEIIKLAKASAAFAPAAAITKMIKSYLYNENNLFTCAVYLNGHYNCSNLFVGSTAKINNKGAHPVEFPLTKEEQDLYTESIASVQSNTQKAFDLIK
Description: Inhibition of Plasmodium falciparum MDH. In a few lines: as §1

For experiment [3], the target named is T3, Malate dehydrogenase, cytoplasmic (Sus scrofa, UniProt P11708).
T3 sequence (P11708 whole entry): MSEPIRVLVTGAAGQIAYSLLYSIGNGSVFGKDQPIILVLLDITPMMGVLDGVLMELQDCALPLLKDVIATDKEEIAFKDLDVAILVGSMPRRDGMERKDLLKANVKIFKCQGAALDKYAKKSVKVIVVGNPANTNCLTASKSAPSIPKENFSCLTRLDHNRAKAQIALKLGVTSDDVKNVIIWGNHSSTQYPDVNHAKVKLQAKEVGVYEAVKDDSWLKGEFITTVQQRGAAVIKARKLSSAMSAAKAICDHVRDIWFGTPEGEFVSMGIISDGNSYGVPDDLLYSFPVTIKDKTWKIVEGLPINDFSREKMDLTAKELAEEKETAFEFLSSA
The experiment in a line: Inhibition of pig cytosolic MDH. In outline: as §1

A short description of experiment [4]: Selectivity for Plasmodium falciparum LDH over bovine heart LDH.

Bounds are passed on as bounds.

Chain of Lactate dehydrogenase (Q0PJ46 whole entry): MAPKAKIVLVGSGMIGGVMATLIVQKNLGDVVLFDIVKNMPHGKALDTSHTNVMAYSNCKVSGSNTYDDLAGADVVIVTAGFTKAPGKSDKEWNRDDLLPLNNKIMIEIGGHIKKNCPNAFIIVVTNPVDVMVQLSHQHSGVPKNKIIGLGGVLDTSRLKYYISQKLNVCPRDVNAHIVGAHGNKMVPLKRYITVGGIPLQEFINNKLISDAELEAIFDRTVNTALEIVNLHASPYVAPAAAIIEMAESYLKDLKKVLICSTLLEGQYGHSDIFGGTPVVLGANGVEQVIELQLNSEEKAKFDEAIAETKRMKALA

Regarding `COc1ccc(CNC(=O)c2cc(=O)c3c(O)cc(OCCc4ccc(NC(=O)C(=O)O)c(OC)c4)cc3o2)cc1`, the IC50 was 0.39 µM in experiment [1]; 1.75 µM at Lactate dehydrogenase (read-out: IC50); 11.4 µM in experiment [2] (read-out: IC50); 2.66 µM on Malate dehydrogenase (read-out: IC50); 6.31 µM in experiment [3] (read-out: IC50).
On to `O=C(O)C(=O)Nc1ccc(CCOc2cc(O)c3c(=O)cc(C(=O)O)oc3c2)cc1`, for which the IC50 was 96.7 µM in experiment [1], above 241 µM on Lactate dehydrogenase (read-out: IC50), above 241 µM on Malate dehydrogenase (read-out: IC50) and “Not Active” in experiment [3].
For `COc1ccc(CNC(=O)c2cc(=O)c3c(O)cc(OCCc4ccc(NC(=O)C(=O)O)c(C#N)c4)cc3o2)cc1`, in experiment [4], the Ratio IC50 was determined as 22. The IC50 in experiment [1] is 5.91 µM; on Lactate dehydrogenase (read-out: IC50) it was 8.25 µM; in experiment [2] (read-out: IC50), above 179 µM; on Malate dehydrogenase (read-out: IC50), 86.9 µM; in experiment [3] (read-out: IC50), 10.9 µM.
As to `N#Cc1cc(CCOc2cc(O)c3c(=O)cc(C(=O)O)oc3c2)ccc1NC(=O)C(=O)O`, the IC50 is 17.1 µM in experiment [1]; “Not Active” against Lactate dehydrogenase; “Not Active” in experiment [2]; “Not Active” against Malate dehydrogenase; 13.6 µM in experiment [3] (read-out: IC50).
Turning to `COc1cc(COc2cc(O)c3c(=O)cc(C(=O)O)oc3c2)ccc1NC(=O)C(=O)O`, the IC50 is 64 µM in experiment [1], 87.3 µM on Lactate dehydrogenase (read-out: IC50), 48.3 µM at Malate dehydrogenase (read-out: IC50) and above 232 µM in experiment [3] (read-out: IC50).
For `COc1ccc(CNC(=O)c2cc(=O)c3c(O)cc(OCCc4ccc(NC(=O)C(=O)O)cc4)cc3o2)cc1`, in experiment [4], the Ratio IC50 turned out to be 59. In addition, the IC50 in experiment [1] was 2.72 µM; on Lactate dehydrogenase (read-out: IC50), 3.13 µM; in experiment [2] (read-out: IC50), above 187 µM; on Malate dehydrogenase (read-out: IC50) it was 6.76 µM; in experiment [3] (read-out: IC50), 4.88 µM.
On to `NC(=O)C(=O)O` [OXAMATE], for which the IC50 in experiment [1] was above 2000 µM; at Lactate dehydrogenase (read-out: IC50), 92.5 µM; on Malate dehydrogenase (read-out: IC50), above 2000 µM; in experiment [3] (read-out: IC50) it was above 2000 µM.
Turning to `Cc1cc2c(C(C)C)c(O)c(O)c(C=O)c2c(O)c1-c1c(C)cc2c(C(C)C)c(O)c(O)c(C=O)c2c1O` [GOSSYPOL], the IC50 came out at 2.8 µM in experiment [1]; 2.64 µM at Lactate dehydrogenase (read-out: IC50); 9.54 µM in experiment [2] (read-out: IC50); 2.03 µM on Malate dehydrogenase (read-out: IC50); 5.8 µM in experiment [3] (read-out: IC50).
Turning to `COc1cc(CCOc2cc(O)c3c(=O)cc(C(=O)O)oc3c2)ccc1NC(=O)C(=O)O`, the half-maximal inhibitory concentration (IC50) in experiment [1] was above 225 µM; on Lactate dehydrogenase (read-out: IC50), 191 µM; at Malate dehydrogenase (read-out: IC50), above 225 µM; in experiment [3], “Not Active”.
